MrgX1 ag = human MrgX1 receptor agonism, primary screen; MrgX1-HEK293 cells, Fluo-4 calcium fluorescence, agonist mode; hits give high values; B-score at 10 µM; 0.44% of 310,000 active;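 active = calcium response B-score plate-corrected fluorescence ratio at least 3 library SD, with starting fluorescence B-score inside 5 SD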
Target sequence (Q96LB2 whole entry, looked up): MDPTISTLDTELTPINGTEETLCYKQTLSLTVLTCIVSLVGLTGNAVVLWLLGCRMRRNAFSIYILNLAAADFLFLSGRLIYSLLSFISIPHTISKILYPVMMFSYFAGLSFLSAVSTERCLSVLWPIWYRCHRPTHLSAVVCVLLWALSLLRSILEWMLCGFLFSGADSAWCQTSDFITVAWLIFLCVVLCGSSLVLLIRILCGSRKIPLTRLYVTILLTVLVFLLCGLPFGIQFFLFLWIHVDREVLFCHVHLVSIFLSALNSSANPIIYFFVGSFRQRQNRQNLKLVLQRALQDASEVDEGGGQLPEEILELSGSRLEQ
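Test system: HEK293 cells stably expressing human MrgX1 receptor; Input: fifteen thousand cells per well; Dosing: compound delivered in addition one of three; Schedule: overnight seeding, then 1 h dark dye loading; Technique: Fluo-4 NW calcium fluorescence; Measure: B-scored fluorescence response ratio; Controls: positive and negative controls per plate.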
MrgX1 antagonist = human MrgX1 receptor antagonism, primary screen; AID 588676; MRGX1-HEK293 calcium flux, Fluo-4, BAM8-22 antagonism; hits give low values; 1.3% of 310,000 active; B-score at 10 µM;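 active = calcium-response B-score plate-corrected more than 3 library SD below zero, starting fluorescence within 5 deviations, no agonist response on first addition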;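 note: peak minus trough fluorescence over baseline after final BAM8-22 challenge near maximal dose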
RGS4 block = inhibitors of human RGS4; P49798; HEK293 M3R/RGS4 inducible, Fluo-4 calcium flux; hits give high values; triggered by carbachol at its EC20; B-score at 10 µM; 0.45% of 310,000 active; AID 463165;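 active = B-score, a plate-corrected calcium signal, over three deviations above library mean, with baseline fluorescence within five deviations of library mean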;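 note: RGS4 expression induced by doxycycline in cells with stable M3 receptor; B-score is computed from the integrated fluorescence ratio over baseline after carbachol; higher B-score means a larger calcium signal and so more RGS4 inhibition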
Target sequence (P49798 whole entry, looked up): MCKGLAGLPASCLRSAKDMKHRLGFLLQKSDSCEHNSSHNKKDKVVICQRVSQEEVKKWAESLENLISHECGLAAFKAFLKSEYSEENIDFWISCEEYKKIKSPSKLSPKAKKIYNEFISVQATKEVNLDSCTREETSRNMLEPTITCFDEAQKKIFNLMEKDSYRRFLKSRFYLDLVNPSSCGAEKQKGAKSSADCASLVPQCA
MrgX1 allo act = allosterically activates human MrgX1 receptor signaling. 0.63% of 310,000 active. AID 588675. MrgX1-HEK293, Fluo-4 calcium flux, FDSS; hits give high values. B-score at 10 µM. Q96LB2;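 active = plate-corrected calcium response at least 3 library SD above typical, normal starting fluorescence, not activating the receptor alone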;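 note: compound read alongside a low EC10 to EC30 dose of BAM8-22 agonist; peak minus trough fluorescence over baseline measured at the second addition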
RGS4 pot = potentiators or activators of RGS4 | HEK293 M3R/inducible RGS4, carbachol calcium flux Fluo4; hits give low values | B-score at 10 µM | 0.92% of 310,000 active;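 active = B-score of the integrated calcium signal more than 4 SD below the library mean, with starting fluorescence not abnormally high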;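 note: negative B-score means reduced calcium response which marks RGS4 activation or potentiation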
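Detection: kinetic calcium fluorescence imaging with Fluo4-AM dye, 2 µM / Material: HEK293 cells with stable M3R and inducible RGS4 / Schedule: recording 10 s baseline at 1 Hz, 100 s post-agonist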
RGS4 block valid = validation of RGS4 inhibitors. shares compounds with RGS4 block. HEK293 M3R/RGS4, carbachol calcium Fluo-4 fluorescence; carbachol added at its EC20; 0 = buffer wells, 100 = carbachol control. calcium response, % at 10 µM. 65% of 1,700 active. AID 492999;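 active = duplicate-averaged calcium response above the buffer-only control mean plus 5 SD of those controls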;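 note: integrated fluorescence ratio F max minus min over baseline F0; higher response in RGS4-induced cells means RGS4 inhibition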
M3R Ca ctr = non-induced cell nonspecific activity of RGS4 inhibitors; activity (percent), % at 10 µM; 20% of 1,900 active; shares compounds with RGS4 block; HEK293 M3R non-induced, carbachol calcium Fluo-4; submaximal (EC20) carbachol stimulus; buffer wells 0%, carbachol control wells 100%; call rule not given here;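 note: RGS4 induction absent so cells express M3R without RGS4; higher means more calcium signal and flags a non-specific hit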
RGS4 inh ctr2 = second counter-screen for RGS4 inhibitors: non-induced cells without carbachol; shares compounds with RGS4 block; HEK293 M3R/RGS4 non-induced, Fluo-4 calcium, no carbachol; normalised: buffer wells 0%, carbachol wells 100%; calcium response (agonist-mode artifact), % at 10 µM; 22% of 1,900 active; AID 493001;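 active = duplicate-averaged calcium rise in uninduced cells above buffer wells' mean plus 5 SD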
The depositor's hits bear a star; i = inactive; . = not tested or not shown. Compounds with a hit are over-represented: about 3.5% of the library has one in this group of screens.

SMILES	MrgX1 ag	MrgX1 antagonist	RGS4 block	MrgX1 allo act	RGS4 pot	RGS4 block valid	M3R Ca ctr	RGS4 inh ctr2
Cc1nnc(SCC(=O)NC2CCCCC2)n(N)c1=O	i	i	i	i	i	.	.	.
C/C(Cl)=C\Cn1c(NCCc2ccccc2)nc2c1c(=O)n(C)c(=O)n2C	i	i	i	i	i	.	.	.
COc1cc2c(cc1[N+](=O)[O-])n(C(C)C)c(=O)n2C(C)C	i	i	4.8*	i	i	i	39%*	i
O=c1c2ccccc2nc2c3ccccc3c(NCc3ccco3)nn12	i	i	4.9*	i	i	i	i	i
CCn1c(SCC(=O)Nc2ccc(NC(C)=O)cc2)nc2c1c(=O)n(C)c(=O)n2C	i	i	i	i	i	.	.	.
C/C(=N\N=C(/N)SC1CC(=O)N(c2ccccc2)C1=O)c1cccs1 (stereo not given)	i	i	i	i	i	.	i	i
COc1ccc(OCC(=O)Nc2cc3c(cc2C(=O)O)OCCCO3)cc1	i	i	i	i	i	.	.	.
COc1ccc(OC)c(-c2nc(C(=O)NCC3CCCO3)cc3c2[nH]c2ccccc23)c1 (stereo not given)	i	i	i	i	i	.	.	.
C=CCN1C=C2C(=O)C(C)(OC(=O)c3ccc(OC)cc3)C(=O)C(c3ccco3)=C2C=C1CCCC (stereo not given)	i	i	i	i	i	i	i	i
C/C(O)=C(/C#N)c1nc2ccccc2[nH]1	i	i	i	i	i	.	.	.
CCOC(=O)/C=C/C(=O)OCC(=O)N1CCN(C(=O)c2ccco2)CC1	i	i	5.7*	i	i	18%*	i	i
COc1ccc(OC)c(S(=O)(=O)N2CCC(C(=O)N3CCOCC3)CC2)c1	i	i	i	i	i	i	i	i
CCC1CCCCN1CCCn1c(=S)[nH]c2ccccc2c1=O (stereo not given)	i	i	6.9*	i	i	19%*	i	i
C[C@@H]1C=C(C(=O)N2CCOCC2)O[C@H](OCc2ccc(CO)cc2)C1	i	i	i	i	i	.	.	.
COc1ccc2nc(Nc3nc(CSc4nc5ccccc5[nH]4)cc(=O)[nH]3)nc(C)c2c1	i	i	i	i	i	.	.	.
c1csc(C2Nc3cccc4cccc(c34)N2)c1	i	i	6.1*	i	i	i	i	i
C=CCSc1nc2c(c(C3CC=CCC3)c1C#N)CCC2 (stereo not given)	i	i	i	i	i	.	.	.
O=C(CSc1nnc(CNc2cccc(C(F)(F)F)c2)n1Cc1ccco1)NCc1ccco1	i	i	i	i	i	.	.	.
O=C(Oc1cccc2cccnc12)c1ccc(Br)o1	i	i	4.7*	i	i	42%*	i	i
Cc1ccc(NC(=O)NNC(=O)c2snnc2C)cc1	i	i	i	i	i	.	.	.
CCOC(=O)C/C(N)=N/N(C)c1ncc(C(F)(F)F)cc1Cl	i	i	i	i	i	.	.	.
Nc1ccc(C23CC4CC(CC(C4)C2)C3)cc1	i	i	7.9*	i	i	13%*	i	i
CCCCCCOc1ccc(N2C(=O)CC(S/C(N)=N/N=C(\C)c3cccs3)C2=O)cc1 (stereo not given)	i	i	7.5*	i	i	i	i	i
O=c1[nH]c(NNC(=S)NC2CCCCC2)nc2c1C1(CCCC1)Cc1ccccc1-2	i	i	12*	i	i	7.5%*	i	i
O=c1c(Cl)c(Cl)cnn1Cc1nnc(-c2ccccc2Br)o1	.	.	72*	.	i	142%*	42%*	i
SMILES	MrgX1 ag	MrgX1 antagonist	RGS4 block	MrgX1 allo act	RGS4 pot	RGS4 block valid	M3R Ca ctr	RGS4 inh ctr2
CCN(C(=O)COC(=O)c1cccc(NS(=O)(=O)c2ccc(F)c(F)c2)c1)C1CCS(=O)(=O)C1 (stereo not given)	i	i	i	i	i	.	.	.
CCCC(NC(=O)COc1cc2c(c3oc(=O)cc(C)c13)CCC(C)(C)O2)C(=O)O (stereo not given)	i	i	i	i	i	i	i	i
NC(=O)CC(NC(=O)Cc1ccc(Cl)cc1)c1ccc(NC2CCCC2)c([N+](=O)[O-])c1 (stereo not given)	i	i	i	i	i	i	i	i
Cc1ccc(C(=O)O)cc1NC(=S)NC(=O)c1ccc(-c2ccc(Cl)cc2)o1	i	i	i	i	i	.	i	i
Cc1ccc(N2C(N)=C(C#N)C(c3cc(CN4CCOCC4)cs3)C3=C2CC(C)(C)CC3=O)cc1 (stereo not given)	i	i	i	i	i	.	.	.
COc1ccc(CCNC(=O)CSc2ccccc2)cc1OC	i	i	i	i	i	.	.	.
O=[N+]([O-])c1cc(Cl)cc2c1nc(NCCO)c1ccccc12	i	i	i	i	i	.	.	.
Cc1ccccc1OCC(=O)NNC(=O)C1CCN(c2ncnc3sc(C)c(C)c23)CC1	i	i	i	i	i	.	.	.
Cc1ccc(-c2[nH]nc(N)c2N=Nc2ccccc2C)cc1	i	i	10*	i	i	i	i	i
COc1cc(C=C(C(C)=O)C(C)=O)ccc1O	i	i	5.4*	i	i	6.0%*	i	i
CCOC(=O)C1CCN(C(c2cc3ccc(C)c(C)c3[nH]c2=O)c2nnnn2C2CCCCC2)CC1 (stereo not given)	i	i	i	i	i	i	i	19%*
COc1ccc(/C(C)=N/NC(=O)c2ccncc2)cc1	i	i	i	i	i	.	.	.
CCOC(=O)CSC1=NC(=O)/C(=C/c2ccc(Br)cc2)S1	i	i	i	i	i	.	36%*	i
CCC(=O)NC(=S)NNC(=O)c1ccc(OC)cc1	i	i	i	i	i	.	.	.
Cc1c(OCC(=O)N[C@@H](CSCc2ccccc2)C(=O)O)ccc2c3c(c(=O)oc12)CCC3	.	.	4.9*	.	i	i	i	i
Cc1c(N=C2NN=C(c3c[nH]c4ccccc34)CS2)c(=O)n(-c2ccccc2)n1C	i	i	i	i	i	.	.	.
COc1ccc(C2C(C#N)=C(N)Oc3c2c(-c2ccccc2)nn3-c2ccccc2)c(OC)c1OC (stereo not given)	i	i	i	i	i	.	i	i
